# Results published in ChEMBL document CHEMBL1139875, “Discovery of 4-aminobutyric acid derivatives possessing anticonvulsant and antinociceptive activities: a hybrid pharmacophore approach” (2007).
# Active and inactive are the calls of the source. The rule behind the calls is not given here.
# Key:
# Mus musculus [1] = assay: Anticonvulsant activity in Swiss Albino mouse at 300 mg/kg, ip after 0.5 hr by MES test; format: functional, organism-based; parameters: dose 300 mg/kg
# How it was run: (§1)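 Mice (Swiss, 20-25 g) given i.p. doses of 30, 100 and 300 mg/kg under ADD program protocols, three per group, examined at 0.5 and 4 h in MES, scPTZ, scSTY or scPIC seizure tests. Value is the minimum dose protecting half or more of the mice.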
# Mus musculus [2] = assay: Anticonvulsant activity in Swiss Albino mouse at 300 mg/kg, ip after 4 hrs by MES test; format: functional, organism-based; parameters: dose 300 mg/kg; how it was run: as §1
# Mus musculus [3] = assay: Anticonvulsant activity in Swiss Albino mouse at 300 mg/kg, ip after 0.5 hr by scPTZ test; format: functional, organism-based; parameters: dose 300 mg/kg; how it was run: as §1
# Mus musculus [4] = assay: Anticonvulsant activity in Swiss Albino mouse at 300 mg/kg, ip after 0.5 hr by scSTY test; format: functional, organism-based; parameters: dose 300 mg/kg; how it was run: as §1
# Mus musculus [5] = assay: Anticonvulsant activity in Swiss Albino mouse at 300 mg/kg, ip after 4 hrs by scSTY test; format: functional, organism-based; parameters: dose 300 mg/kg; how it was run: as §1
# Mus musculus [6] = assay: Anticonvulsant activity in Swiss Albino mouse at 300 mg/kg, ip after 0.5 hr by scPIC test; format: functional, organism-based; parameters: dose 300 mg/kg; how it was run: as §1
# Mus musculus [7] = assay: Anticonvulsant activity in Swiss Albino mouse at 300 mg/kg, ip after 4 hrs by scPIC test; format: functional, organism-based; parameters: dose 300 mg/kg; how it was run: as §1
# Mus musculus [8] = assay: Neurotoxicity in Swiss Albino mouse at 300 mg/kg, ip after 0.5 hr by rotarod test; format: functional, organism-based; parameters: dose 300 mg/kg
# How it was run: (§2)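 Swiss mice (20-25 g) are trained on an accelerating rotorod (10 rpm, 3.2 cm rod), then injected i.p. at 30, 100 or 300 mg/kg, with three per group. Neurotoxicity means failure to keep equilibrium for at least 1 min in each of three trials, checked at 0.5 and 4 h. The value reported is the minimum dose affecting half or more of the mice.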
# Mus musculus [9] = assay: Neurotoxicity in Swiss Albino mouse at 300 mg/kg, ip after 4 hrs by rotarod test; format: functional, organism-based; parameters: dose 300 mg/kg; how it was run: as §2
# Mus musculus [10] = assay: Analgesic activity in Swiss Albino mouse assessed as number of acetic acid-induced writhing per 30 min after 100 mg/kg, ip; format: functional; conditions: route intraperitoneal
# How it was run: (§3)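 Mice in groups of six dosed i.p. at 100 mg/kg, controls receiving 30% v/v PEG 400 in water. Writhing induced by i.p. 0.1 mL of 3% v/v acetic acid 1 h after drug. Writhes (abdominal stretch with at least one hind limb extended) counted over 30 min; % inhibition calculated. Mean ± SEM, Student's t test.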
# Mus musculus [11] = assay: Analgesic activity in Swiss Albino mouse assessed as inhibition of acetic acid-induced writhing responses at 100 mg/kg, ip; format: functional; conditions: route intraperitoneal; how it was run: as §3
# Rattus norvegicus [12] = assay: Effect on spontaneous pain in Sprague-Dawley rat CCI model assessed as duration of paw withdrawal at 100 mg/kg, ip after 0.5 hr; format: functional; conditions: route intraperitoneal
# How it was run: (§4)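 CCI rats (n = 4) dosed 100 mg/kg i.p. (vehicle 30% v/v PEG 400 in water). After 10 min acclimatization in a cage 5 cm above ground, cumulative time the ipsilateral paw was held off the floor over 5 min recorded, excluding locomotion lifts. Mean ± SEM; ANOVA/Bonferroni versus predrug.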
# Rattus norvegicus [13] = assay: Effect on spontaneous pain in Sprague-Dawley rat CCI model assessed as duration of paw withdrawal at 100 mg/kg, ip after 1 hr; format: functional; conditions: route intraperitoneal; how it was run: as §4
# Rattus norvegicus [14] = assay: Effect on spontaneous pain in Sprague-Dawley rat CCI model assessed as duration of paw withdrawal at 100 mg/kg, ip after 1.5 hrs; format: functional; conditions: route intraperitoneal
# How it was run: (§5)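 Unilateral CCI of sciatic nerve (Bennett and Xie) in Sprague-Dawley rats under i.p. pentobarbital sodium (65 mg/kg). Spontaneous pain is scored over 5 min after 10 min acclimatization, as cumulative time the ipsilateral paw is held off the floor. Paw lifts from locomotion or repositioning are excluded. Drug is given at 100 mg/kg i.p. with 30% v/v PEG 400 vehicle. Mean ± SEM, n = 4, compared with predrug by ANOVA/Bonferroni.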
# Rattus norvegicus [15] = assay: Effect on spontaneous pain in Sprague-Dawley rat CCI model assessed as duration of paw withdrawal at 100 mg/kg, ip after 2 hrs; format: functional; conditions: route intraperitoneal; how it was run: as §5
# Rattus norvegicus [16] = assay: Anti-cold allodynia effect in Sprague-Dawley rat SNL model assessed as duration of paw withdrawal 100 mg/kg, ip after 0.5 hr; format: functional; conditions: route intraperitoneal
# How it was run: (§6)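 Left L5 spinal nerve ligation under pentobarbital (65 mg/kg i.p.). Allodynic rats dosed i.p. 100 mg/kg, vehicle 30% v/v PEG 400 in water. Acetone (100-200 µL) misted onto midplantar affected paw after 10 min acclimatization; paw withdrawal duration, mean of three samples at least 3 min apart; n = 4 rats.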
# Rattus norvegicus [17] = assay: Anti-cold allodynia effect in Sprague-Dawley rat SNL model assessed as duration of paw withdrawal 100 mg/kg, ip after 1 hrs; format: functional; conditions: route intraperitoneal; how it was run: as §6
# Rattus norvegicus [18] = assay: Anti-cold allodynia effect in Sprague-Dawley rat SNL model assessed as duration of paw withdrawal 100 mg/kg, ip after 1.5 hrs; format: functional; conditions: route intraperitoneal; how it was run: as §6
# Rattus norvegicus [19] = assay: Anti-cold allodynia effect in Sprague-Dawley rat SNL model assessed as duration of paw withdrawal 100 mg/kg, ip after 2 hrs; format: functional; conditions: route intraperitoneal; how it was run: as §6
# Rattus norvegicus [20] = assay: Anti-cold allodynia effect in Sprague-Dawley rat SNL model assessed as duration of paw withdrawal 100 mg/kg, ip after 2.5 hrs; format: functional; conditions: route intraperitoneal; how it was run: as §6
# Rattus norvegicus [21] = assay: Effect on spontaneous pain in Sprague-Dawley rat CCI model assessed as duration of paw withdrawal at 100 mg/kg, ip after 2.5 hrs; format: functional; conditions: route intraperitoneal; how it was run: as §5
# Rattus norvegicus [22] = assay: Antihyperalgesic effects in Sprague-Dawley rat CCI model assessed as duration of paw withdrawal at 100 mg/kg, ip after 0.5 hr; format: functional; conditions: route intraperitoneal
# Rattus norvegicus [23] = assay: Antihyperalgesic effects in Sprague-Dawley rat CCI model assessed as duration of paw withdrawal at 100 mg/kg, ip after 1 hr; format: functional; conditions: route intraperitoneal
# Rattus norvegicus [24] = assay: Antihyperalgesic effects in Sprague-Dawley rat CCI model assessed as duration of paw withdrawal at 100 mg/kg, ip after 1.5 hrs; format: functional; conditions: route intraperitoneal
# Rattus norvegicus [25] = assay: Antihyperalgesic effects in Sprague-Dawley rat CCI model assessed as duration of paw withdrawal at 100 mg/kg, ip after 2 hrs; format: functional; conditions: route intraperitoneal
# Rattus norvegicus [26] = assay: Antihyperalgesic effects in Sprague-Dawley rat CCI model assessed as duration of paw withdrawal at 100 mg/kg, ip after 2.5 hrs; format: functional; conditions: route intraperitoneal
# Rattus norvegicus [27] = assay: Antihyperalgesic effects in Sprague-Dawley rat SNL model assessed as duration of paw withdrawal at 100 mg/kg, ip after 0.5 hr, ip; format: functional; conditions: route intraperitoneal
# How it was run: (§7)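 L5 SNL rats (n = 4), dosed 100 mg/kg i.p. (vehicle 30% v/v PEG 400 in water). Pin-prick to midplantar ipsilateral left hindpaw; withdrawal duration, mean of three responses; ≥2 s defined abnormal. Mean ± SEM; one-way ANOVA with Bonferroni versus predrug.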
# Rattus norvegicus [28] = assay: Antihyperalgesic effects in Sprague-Dawley rat SNL model assessed as duration of paw withdrawal at 100 mg/kg, ip after 1 hr, ip; format: functional; conditions: route intraperitoneal; how it was run: as §7
# Rattus norvegicus [29] = assay: Antihyperalgesic effects in Sprague-Dawley rat SNL model assessed as duration of paw withdrawal at 100 mg/kg, ip after 1.5 hrs, ip; format: functional; conditions: route intraperitoneal; how it was run: as §7
# Rattus norvegicus [30] = assay: Antihyperalgesic effects in Sprague-Dawley rat SNL model assessed as duration of paw withdrawal at 100 mg/kg, ip after 2 hrs, ip; format: functional; conditions: route intraperitoneal; how it was run: as §7
# Rattus norvegicus [31] = assay: Antihyperalgesic effects in Sprague-Dawley rat SNL model assessed as duration of paw withdrawal at 100 mg/kg, ip after 2.5 hrs, ip; format: functional; conditions: route intraperitoneal; how it was run: as §7
# Rattus norvegicus [32] = assay: Anti-dynamic allodynia effect in Sprague-Dawley rat SNL model assessed as latency to paw withdrawal 100 mg/kg, ip after 0.5 hr; format: functional; conditions: route intraperitoneal
# How it was run: (§8)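 Left L5 spinal nerve ligation rats, tested preoperatively and 9 days postoperatively, then given 100 mg/kg i.p. (vehicle 30% v/v PEG 400 in water). After 10 min acclimatization, plantar surface of affected paw stroked mildly with a cotton-bud; paw lift response recorded. n = 4; retested 0.5-2.5 h post-dose.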
# Rattus norvegicus [33] = assay: Anti-dynamic allodynia effect in Sprague-Dawley rat SNL model assessed as latency to paw withdrawal 100 mg/kg, ip after 1 hr; format: functional; conditions: route intraperitoneal; how it was run: as §8
# Rattus norvegicus [34] = assay: Anti-dynamic allodynia effect in Sprague-Dawley rat SNL model assessed as latency to paw withdrawal 100 mg/kg, ip after 1.5 hrs; format: functional; conditions: route intraperitoneal; how it was run: as §8
# Rattus norvegicus [35] = assay: Anti-dynamic allodynia effect in Sprague-Dawley rat SNL model assessed as latency to paw withdrawal 100 mg/kg, ip after 2 hrs; format: functional; conditions: route intraperitoneal; how it was run: as §8
# Rattus norvegicus [36] = assay: Anti-dynamic allodynia effect in Sprague-Dawley rat SNL model assessed as latency to paw withdrawal 100 mg/kg, ip after 2.5 hrs; format: functional; conditions: route intraperitoneal; how it was run: as §8
Compound,Activity (Mus musculus [1]),Activity (Mus musculus [2]),Activity (Mus musculus [3]),Activity (Mus musculus [4]),Activity (Mus musculus [5]),Activity (Mus musculus [6]),Activity (Mus musculus [7]),Activity (Mus musculus [8]),Activity (Mus musculus [9]),Activity (Mus musculus [10]),inhibition in vivo at 100 mg/kg (Mus musculus [11]) [%],Activity (Rattus norvegicus [16]) [s],Activity (Rattus norvegicus [17]) [s],Activity (Rattus norvegicus [18]) [s],Activity (Rattus norvegicus [19]) [s],Activity (Rattus norvegicus [20]) [s],Activity (Rattus norvegicus [22]) [s],Activity (Rattus norvegicus [23]) [s],Activity (Rattus norvegicus [24]) [s],Activity (Rattus norvegicus [25]) [s],also measured
C/C(=N\NC(=O)NCCCC(=O)O)c1cccc(N)c1,Active,Active,inactive,inactive,inactive,inactive,inactive,Active,Active,19.7,89,4.8,11.2,17.5,13.5,15.2,9.3,9.6,9.9,6.6,Activity (Rattus norvegicus [12]): 1.7 s; Activity (Rattus norvegicus [13]): 1.2 s; Activity (Rattus norvegicus [14]): 0.9 s; Activity (Rattus norvegicus [15]): 1.4 s; Activity (Rattus norvegicus [21]): 2.8 s; Activity (Rattus norvegicus [26]): 4.8 s; Activity (Rattus norvegicus [27]): 2.4 s; Activity (Rattus norvegicus [28]): 6.5 s; Activity (Rattus norvegicus [29]): 7.3 s; Activity (Rattus norvegicus [30]): 19.5 s; Activity (Rattus norvegicus [31]): 17.3 s
O=C(O)CCCNC(=O)NN=C1CCCC1,inactive,Active,inactive,inactive,inactive,inactive,inactive,Active,Active,18,90,12,11.2,10.9,11,1.9,32.1,30.7,17.7,22.8,Activity (Rattus norvegicus [32]): 5.7 s; Activity (Rattus norvegicus [33]): 6.6 s; Activity (Rattus norvegicus [34]): 7.8 s; Activity (Rattus norvegicus [35]): 10.3 s; Activity (Rattus norvegicus [36]): 10.92 s; Activity (Rattus norvegicus [26]): 25.3 s; Activity (Rattus norvegicus [27]): 5.3 s; Activity (Rattus norvegicus [28]): 9.9 s; Activity (Rattus norvegicus [29]): 5.1 s; Activity (Rattus norvegicus [30]): 9.6 s; Activity (Rattus norvegicus [31]): 8.6 s
